Measured values as given in ChEMBL document CHEMBL3580635, “9-Hydroxycanthin-6-one, a β-Carboline Alkaloid from Eurycoma longifolia, Is the First Wnt Signal Inhibitor through Activation of Glycogen Synthase Kinase 3β without Depending on Casein Kinase 1α” (J Nat Prod, 2015).
Calls of active or inactive are those of the source. The rule behind the calls is not given here.

Columns and labels:
SW480 [1] = experiment: Cytotoxicity against Wnt-dependent human SW480 cells assessed as cell viability after 24 hrs by fluorescence assay; details: SW480, 24 h
HCT-116 = experiment: Cytotoxicity against Wnt-dependent human HCT116 cells assessed as cell viability after 24 hrs by fluorescence assay; type: functional, cell-based; details: HCT-116, 24 h
[2] = Cytotoxicity against Wnt-dependent human DLD1 cells assessed as cell viability after 24 hrs by fluorescence assay; type: functional, cell-based; details: DLD-1, 24 h
HEK293 [3] = experiment: Cytotoxicity against HEK293 cells transfected with SuperTOPFlash reporter gene assessed as cell viability at 10 to 40 uM after 24 hrs by fluorescence assay; type: cell-based; details: human, hek293, 24 h
Outline: (§1)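 STF/293 cells seeded 3 × 10^4/well, grown 24 h, then exposed 24 h to compound diluted in medium (DMSO final below 0.1%). Cells washed, then given fluorescein diacetate 10 μg/mL in PBS for 1 h at 37 °C. Fluorescence read at ex 485/em 538 nm. Mean ± SE, n = 3.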

HEK293 [4] = experiment: Cytotoxicity against HEK293 cells assessed as cell viability after 24 hrs by fluorescence assay; type: cell-based; details: Homo sapiens, HEK293, 24 h
[5] = biological target: T1, Glycogen synthase kinase-3 beta (Homo sapiens, UniProt P49841); experiment: Activation of GSK-3beta in HEK293 cells assessed as suppression of TCF/beta-catenin transcriptional activity after 24 hrs by SuperTOPFlash reporter gene assay; type: cell-based
Outline: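 STF/293 cells (293 cells stably carrying SuperTOPFlash, seven LEF/TCF sites) seeded 3 × 10^4/well; 24 h later given compound plus LiCl (final 15 mM) for 24 h. Cells lysed and firefly luciferase read, compared with no-compound control. DMSO final below 0.1%. At least triplicate; mean ± SE, n = 3.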

HEK-293T = experiment: Cytotoxicity against HEK293T cells assessed as cell viability after 24 hrs by fluorescence assay; type: cell-based; details: Homo sapiens
RKO = experiment: Cytotoxicity against Wnt-independent human RKO cells assessed as cell viability after 24 hrs by fluorescence assay; type: functional, cell-based
HEK293 [6] = experiment: Cytotoxicity against HEK293 cells transfected with SuperTOPFlash reporter gene assessed as cell viability at 2.5 to 10 uM after 24 hrs by fluorescence assay; type: cell-based; details: human, hek293, 24 h
Outline: as §1

[7] = biological target: T1, Glycogen synthase kinase-3 beta; experiment: Activation of GSK-3beta in human SW480 cells assessed as increase in phosphorylation of beta-catenin at Thr41 at 30 uM after 24 hrs by Western blot analysis in presence of GSK-3beta siRNA; type: cell-based
Outline: (§2)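 SW480 cells, 1 × 10^5/well, grown 24 h, then transfected for 3 h with control or GSK3β siRNA (10 pmol, Lipofectamine 2000). Compound then added in DMEM/10% FBS for 24 h. Whole-cell lysates Western blotted, normalized to β-actin.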
Target sequence in this assay (P49841 whole entry, looked up): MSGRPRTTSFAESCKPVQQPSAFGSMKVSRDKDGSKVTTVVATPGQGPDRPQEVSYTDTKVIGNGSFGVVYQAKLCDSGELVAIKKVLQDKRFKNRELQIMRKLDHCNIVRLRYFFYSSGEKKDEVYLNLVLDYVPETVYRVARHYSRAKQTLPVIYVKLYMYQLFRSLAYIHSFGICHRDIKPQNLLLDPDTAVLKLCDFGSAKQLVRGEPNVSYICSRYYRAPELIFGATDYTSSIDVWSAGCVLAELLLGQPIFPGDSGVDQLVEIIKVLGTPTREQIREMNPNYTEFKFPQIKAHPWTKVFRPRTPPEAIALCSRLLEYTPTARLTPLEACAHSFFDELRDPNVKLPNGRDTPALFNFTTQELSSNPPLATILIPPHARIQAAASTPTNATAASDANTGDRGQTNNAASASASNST

[8] = biological target: T1, Glycogen synthase kinase-3 beta; experiment: Activation of GSK-3beta in human SW480 cells assessed as increase in phosphorylation of beta-catenin at Ser33 at 30 uM after 24 hrs by Western blot analysis in presence of GSK-3beta siRNA; type: cell-based
Outline: as §2
Target sequence in this assay (P49841 whole entry, looked up): as above

[9] = biological target: T1, Glycogen synthase kinase-3 beta; experiment: Activation of GSK-3beta in human SW480 cells assessed as increase in phosphorylation of beta-catenin at Ser33 at 10 to 30 uM after 24 hrs by Western blot analysis; type: cell-based
Outline: (§3)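 SW480 cells, 1 × 10^6 per 90 mm dish, treated 24 h after seeding for 24 h. Whole-cell lysates made in Triton/deoxycholate buffer with phosphatase and protease inhibitors; cytosolic and nuclear fractions prepared by NE-PER. Proteins run on 10% SDS-PAGE, blotted to PVDF, probed, detected by ECL. Bands normalized to β-actin or histone H1.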
Target sequence in this assay (P49841 whole entry, looked up): as above

[10] = biological target: T1, Glycogen synthase kinase-3 beta; experiment: Activation of GSK-3beta in human SW480 cells assessed as increase in phosphorylation of beta-catenin at Ser37 at 30 uM after 24 hrs by Western blot analysis in presence of CK1alpha siRNA; type: cell-based
Outline: (§4)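 SW480 cells, 5 × 10^4/well, grown 24 h, then transfected for 6 h with control or CK1α siRNA (10 pmol, Lipofectamine 2000). Compound then added in DMEM/10% FBS for 24 h. Whole-cell lysates Western blotted, normalized to β-actin.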
Target sequence in this assay (P49841 whole entry, looked up): as above

[11] = biological target: T1, Glycogen synthase kinase-3 beta; experiment: Activation of GSK-3beta in human SW480 cells assessed as increase in phosphorylation of beta-catenin at Ser33 at 30 uM after 24 hrs by Western blot analysis in presence of CK1alpha siRNA; type: cell-based
Outline: as §4
Target sequence in this assay (P49841 whole entry, looked up): as above

[12] = biological target: T1, Glycogen synthase kinase-3 beta; experiment: Activation of GSK-3beta in human SW480 cells assessed as increase in phosphorylation of beta-catenin at Ser37 at 10 to 30 uM after 24 hrs by Western blot analysis; type: cell-based
Outline: as §3
Target sequence in this assay (P49841 whole entry, looked up): as above

[13] = biological target: T1, Glycogen synthase kinase-3 beta; experiment: Activation of GSK-3beta in human SW480 cells assessed as increase in phosphorylation of beta-catenin at Ser37 at 30 uM after 24 hrs by Western blot analysis in presence of GSK-3beta siRNA; type: cell-based
Outline: as §2

HEK293 [14] = experiment: Cytotoxicity against HEK293 cells transfected with SuperTOPFlash reporter gene assessed as cell viability at 5 to 20 uM after 24 hrs by fluorescence assay; type: cell-based; details: human, hek293, 24 h
Outline: as §1

SW480 [15] = experiment: Effect on GSK-3beta expression in human SW480 cells at 10 to 30 uM after 24 hrs by Western blot analysis; type: functional, cell-based
Outline: as §3

[16] = biological target: T1, Glycogen synthase kinase-3 beta; experiment: Activation of GSK-3beta in human SW480 cells assessed as increase in phosphorylation of beta-catenin at Thr41 at 10 to 30 uM after 24 hrs by Western blot analysis; type: cell-based
Outline: as §3

[17] = biological target: T1, Glycogen synthase kinase-3 beta; experiment: Activation of GSK-3beta in human SW480 cells assessed as increase in phosphorylation of beta-catenin at Ser37 at 30 uM after 24 hrs by Western blot analysis in presence of control siRNA; type: cell-based
Outline: as §2

[18] = biological target: T1, Glycogen synthase kinase-3 beta; experiment: Inhibition of GSK-3beta phosphorylation at Ser9 in human SW480 cells at 30 uM after 24 hrs by Western blot analysis in presence of CK1alpha siRNA; type: cell-based
Outline: as §4

[19] = biological target: T1, Glycogen synthase kinase-3 beta; experiment: Activation of GSK-3beta in human SW480 cells assessed as increase in phosphorylation of beta-catenin at Thr41 at 30 uM after 24 hrs by Western blot analysis in presence of CK1alpha siRNA; type: cell-based
Outline: as §4

[20] = biological target: T1, Glycogen synthase kinase-3 beta; experiment: Activation of GSK-3beta in human SW480 cells assessed as downregulation of beta-catenin expression in cytosolic fraction at 10 to 30 uM after 24 hrs by Western blot analysis; type: cell-based
Outline: as §3

[21] = biological target: T1, Glycogen synthase kinase-3 beta; experiment: Inhibition of GSK-3beta phosphorylation at Ser9 in human SW480 cells at 30 uM after 24 hrs by Western blot analysis in presence of control and GSK-3beta siRNA; type: cell-based
Outline: as §2

[22] = Activation of GSK-3beta in zebrafish embryo assessed as suppression of Wnt/beta-catenin signaling pathway at 300 uM measured 10 to 24 hrs post fertilization by TOPdGFP reporter gene-based fluorescence microscopic analysis in presence of MO, p53 MO; details: Danio rerio
Outline: (§5)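 TOPdGFP transgenic zebrafish embryos injected at the one- or two-cell stage with 5 ng control or p53 morpholino. Exposed 10–24 hpf at 28.5 °C in E3 medium containing 300 μM compound. TOPdGFP in the midbrain tectum imaged by fluorescence microscopy; apoptotic cells detected by TUNEL kit.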

Danio rerio [23] = organism: Danio rerio; experiment: Activation of GSK-3beta in zebrafish embryo assessed as reduction of BIO-induced eyeless phenotype appearance at 100 uM measured 4 to 30 hrs post fertilization; design: scale not given: the % may be the effect or the level left
Outline: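 Zebrafish embryos exposed 4–30 hpf at 28.5 °C in E3 medium to BIO (0.5 μM) alone or BIO plus compound (100 μM), then examined under a stereomicroscope.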

SW480 [24] = experiment: Effect on CK1alpha expression in human SW480 cells at 10 to 30 uM after 24 hrs by Western blot analysis; type: functional, cell-based
Outline: as §3

Danio rerio [25] = organism: Danio rerio; experiment: Induction of apoptosis in zebrafish embryo at 300 uM measured 10 to 24 hrs post fertilization by TUNEL assay in presence of MO, p53 MO; type: organism-based; details: in vivo
Outline: as §5

Danio rerio [26] = organism: Danio rerio; experiment: Activation of GSK-3beta in zebrafish embryo assessed as suppression of mitf gene expression in neural crest cells at 300 uM measured 24 hrs post fertilization by in situ hybridization method in presence of MO, p53 MO; type: cell-based
[27] = biological target: Casein kinase I isoform alpha (Homo sapiens) (UniProt P48729); experiment: Effect on CK1alpha in human SW480 cells assessed as change in phosphorylation of beta-catenin at Ser45 at 10 to 30 uM after 24 hrs by Western blot analysis; type: cell-based
Sequence of Casein kinase I isoform alpha (Homo sapiens) (P48729 2-337 limits assumed): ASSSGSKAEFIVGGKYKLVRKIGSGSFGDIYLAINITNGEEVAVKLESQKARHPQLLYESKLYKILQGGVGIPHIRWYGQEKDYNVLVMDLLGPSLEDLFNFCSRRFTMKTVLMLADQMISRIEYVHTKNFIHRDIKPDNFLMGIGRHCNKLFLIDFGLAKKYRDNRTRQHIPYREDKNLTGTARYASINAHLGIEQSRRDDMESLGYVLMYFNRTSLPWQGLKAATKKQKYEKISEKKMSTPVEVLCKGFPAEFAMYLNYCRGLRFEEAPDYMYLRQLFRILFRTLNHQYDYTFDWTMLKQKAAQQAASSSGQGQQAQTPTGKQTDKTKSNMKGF
Outline: as §3

[28] = biological target: T1, Glycogen synthase kinase-3 beta; experiment: Activation of GSK-3beta in human SW480 cells assessed as increase in phosphorylation of beta-catenin at Thr41 at 30 uM after 24 hrs by Western blot analysis in presence of control siRNA; type: cell-based
Outline: as §2

Danio rerio [29] = organism: Danio rerio; experiment: Activation of GSK-3beta in zebrafish embryo assessed as suppression of zic2a gene expression in midbrain tectum at 300 uM measured 4 to 24 hrs post fertilization by in situ hybridization method in presence of MO, p53 MO; type: tissue-based
Danio rerio [30] = organism: Danio rerio; experiment: Activation of GSK-3beta in zebrafish embryo assessed as reduction of pigment cells on tail at 300 uM measured 4 to 30 hrs post fertilization
[31] = biological target: T1, Glycogen synthase kinase-3 beta; experiment: Activation of GSK-3beta in human SW480 cells assessed as downregulation of beta-catenin expression in nuclear fraction at 10 to 30 uM after 24 hrs by Western blot analysis; type: cell-based
Outline: as §3

[32] = biological target: T1, Glycogen synthase kinase-3 beta; experiment: Activation of GSK-3beta in human SW480 cells assessed as increase in phosphorylation of beta-catenin at Ser33 at 30 uM after 24 hrs by Western blot analysis in presence of control siRNA; type: cell-based
Outline: as §2

Compound: O=c1ccc2nccc3c4ccc(O[C@@H]5O[C@H](CO)[C@@H](O)[C@H](O)[C@H]5O)cc4n1c23
- IC50 (SW480 [1]): > 40 µM
- IC50 (HCT-116): > 40 µM
- IC50 [2]: > 40 µM
- Activity (HEK293 [3]): Non-toxic
- IC50 (HEK293 [4]): 36.7 µM
- Activity [5]: Dose-dependent effect
- IC50 [5]: 11.6 µM
- IC50 (HEK-293T): > 40 µM
- IC50 (RKO): > 40 µM

Compound: CC(=O)O[C@@H]1C[C@H]2C(C)(C)C(=O)C=C[C@]2(C)[C@H]2CC[C@]3(C)C(=CC[C@H]3[C@H]3COC(=O)C3)[C@@]21C
- IC50 (SW480 [1]): 11.2 µM
- IC50 (HCT-116): 24.4 µM
- IC50 [2]: 31.7 µM
- IC50 (HEK293 [4]): 31.2 µM
- Activity [5]: Dose-dependent effect
- IC50 [5]: 3 µM
- IC50 (HEK-293T): > 40 µM
- Activity (HEK293 [6]): Non-toxic
- IC50 (RKO): 26.4 µM

Compound: O=c1ccc2nccc3c4ccc(O)cc4n1c23
- Activity [7]: inactive
- Activity [8]: inactive
- Activity [9]: Active
- Activity [10]: Active
- Activity [11]: Active
- Activity [12]: Active
- Activity [13]: inactive
- Activity (HEK293 [14]): Non-toxic
- IC50 (SW480 [1]): 17.4 µM
- IC50 (HCT-116): 30 µM
- IC50 [2]: > 40 µM
- Activity (SW480 [15]): inactive
- Activity [16]: Active
- Activity [17]: Active
- inhibition [18]: Active
- IC50 (HEK293 [4]): 36.7 µM
- Activity [19]: Active
- Activity [20]: Active
- inhibition [21]: Active
- Activity [5]: Dose-dependent effect
- IC50 [5]: 6.8 µM
- Activity [22]: Active
- Activity (Danio rerio [23]): 46%
- Activity (SW480 [24]): inactive
- Activity (Danio rerio [25]): Non-toxic
- Activity (Danio rerio [26]): Active
- IC50 (HEK-293T): > 40 µM
- Activity [27]: inactive
- IC50 (RKO): > 40 µM
- Activity [28]: Active
- Activity (Danio rerio [29]): Active
- Activity (Danio rerio [30]): Active
- Activity [31]: Active
- Activity [32]: Active
